The values below come from article PMC3398245 (Analytical Biochemistry, 2012).

Experiment [1] has as its target T1, GST-RIP1 kinase domain (Homo sapiens, UniProt Q13546).
T1 sequence (Q13546 8-327): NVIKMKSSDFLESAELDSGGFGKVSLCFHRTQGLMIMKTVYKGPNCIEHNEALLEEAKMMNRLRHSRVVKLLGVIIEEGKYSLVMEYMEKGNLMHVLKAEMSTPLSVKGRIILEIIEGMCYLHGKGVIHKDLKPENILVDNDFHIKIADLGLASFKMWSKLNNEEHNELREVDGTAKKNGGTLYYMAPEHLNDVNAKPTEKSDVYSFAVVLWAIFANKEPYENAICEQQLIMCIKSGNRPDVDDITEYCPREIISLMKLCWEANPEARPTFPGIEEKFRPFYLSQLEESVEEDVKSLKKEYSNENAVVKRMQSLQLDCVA
In words: FP competition assay with fluorescein-Nec-1. It counts as binding. As to conditions: competition with 50 nM 20, 2.6 µM GST-RIP1, 3% DMSO.

In experiment [2] the target is T1, GST-RIP1 kinase domain. Briefly: FP competition assay with fluorescein-Nec-3. It counts as binding. As to conditions: competition with 50 nM 26, 3.4 µM GST-RIP1, 3% DMSO. Summed up:
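Human RIP1 kinase domain (aa 8–327) as a GST fusion, expressed in baculovirus-infected Sf9 cells and purified by glutathione affinity and gel filtration. Tracer (50 nM) preincubated 5 min with 3.4 µM protein. Test compound titrated 0–100 µM at 3% final DMSO, then 10 min incubation. FP read at ex 485/em 535 nm in mP. IC50 from nonlinear variable-slope fit.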

With `CN1C(=O)C(Cc2c[nH]c3ccccc23)NC1=S` (stereo not shown) [Compound 1], the IC50 at GST-RIP1 kinase domain [1] was determined as 9.9 ± 0.6 µM; at GST-RIP1 kinase domain [2], 7 ± 0.7 µM.

For `COc1ccc2c(c1)C1=NN(C(C)=O)C(c3ccc(F)cc3)C1CC2` (stereo not shown) [Compound 7], the IC50 at GST-RIP1 kinase domain [1] was 10.7 ± 1.8 µM; at GST-RIP1 kinase domain [2], 3.9 ± 0.7 µM.
